According to ChEMBL document CHEMBL3860025, “Antiproliferative and Anti-inflammatory Withanolides from Physalis angulata” (J Nat Prod, 2016):

Legend:
[1] = Antiproliferative activity against human C4-2B cells assessed as inhibition of cell viability after 48 hrs by MTT reduction assay; assay type: functional, cell-based; conditions: LNCaP C4-2B
Summary of the method: (§1)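 Cells grown in RPMI-1640 or EMEM with 10% FBS at 37 °C under 5% CO2. Seeded at 1 × 10^4 cells/well for 12 h, then exposed to a range of compound concentrations for 48 h. Viability read by MTT reduction. 5-Fluorouracil was the positive control. Each assay was repeated three times, and IC50 reported as mean ± SD.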

[2] = Antiproliferative activity against human ACHN cells assessed as inhibition of cell viability after 48 hrs by MTT reduction assay; assay type: functional, cell-based; summary of the method: as §1
[3] = Antiproliferative activity against human 22Rv1 cells assessed as inhibition of cell viability after 48 hrs by MTT reduction assay; assay type: functional, cell-based, CWR22R; conditions: 22Rv1, 48 h; summary of the method: as §1
[4] = Antiproliferative activity against human A375-S2 cells assessed as inhibition of cell viability after 48 hrs by MTT reduction assay; assay type: functional, cell-based; conditions: A375-S2, 48 h; summary of the method: as §1
[5] = Antiinflammatory activity in mouse RAW264.7 cells assessed as inhibition of LPS-induced nitric oxide production after 24 hrs by Griess assay; assay type: functional, cell-based; conditions: RAW264.7, 24 h
Summary of the method: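 RAW 264.7 macrophages seeded at 1 × 10^6 cells/well, then incubated 24 h at 37 °C with LPS (1 μg/mL), with or without test compounds. NO measured by Griess reagent (0.1% N-(1-naphthyl)ethylenediamine plus 1% sulfanilamide in 5% H3PO4), absorbance at 540 nm. NO concentration and inhibition rate calculated from a standard curve. Hydrocortisone served as positive control.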

[6] = Antiproliferative activity against human 786-0 cells assessed as inhibition of cell viability after 48 hrs by MTT reduction assay; assay type: functional, cell-based; conditions: 786-0, 48 h; summary of the method: as §1
[7] = Antiproliferative activity against human A498 cells assessed as inhibition of cell viability after 48 hrs by MTT reduction assay; assay type: functional, cell-based; conditions: A498, 48 h; summary of the method: as §1

SMILES | IC50 [1] | IC50 [2] | IC50 [3] | IC50 [4] | IC50 [5] | IC50 [6] | IC50 [7]
CC1=C(C)C(=O)O[C@@H]([C@](C)(O)[C@H]2C[C@H](O)[C@H]3[C@@H]4C[C@@H](O)[C@@]5(O)CC=CC(=O)[C@]5(C)[C@H]4CC[C@@]32C)C1 | > 10 µM | > 10 µM | > 10 µM | > 10 µM | 71.7 µM | > 10 µM | > 10 µM
CC1=C(C)C(=O)O[C@@H]([C@@H](C)C2=C[C@@H]3OC(C)(C)O[C@@]34[C@@H]3C[C@@H](O)[C@@]5(O)CC=CC(=O)[C@]5(C)[C@H]3CC[C@]24C)C1 | > 10 µM | > 10 µM | > 10 µM | > 10 µM | 55.9 µM | > 10 µM | > 10 µM
CC1=C(C)C(=O)O[C@@H]([C@@H](C)[C@]23O[C@H]2[C@H](O)[C@]2(O)[C@@H]4C[C@@H](O)[C@@]5(O)CC=CC(=O)[C@]5(C)[C@H]4CC[C@@]23C)C1 | > 10 µM | > 10 µM | > 10 µM | > 10 µM | > 100 µM | > 10 µM | > 10 µM
CC(=O)O[C@H]1C[C@H]([C@H](C)[C@H]2CC(C)=C(C)C(=O)O2)[C@@]2(C)CC[C@H]3[C@@H](C[C@@H](O)[C@@]4(O)CC=CC(=O)[C@]34C)[C@@]12O | > 10 µM | > 10 µM | > 10 µM | > 10 µM | 43.8 µM | > 10 µM | > 10 µM
